In ChEMBL document CHEMBL5316281, “Trojan Horse Siderophore Conjugates Induce Pseudomonas aeruginosa Suicide and Qualify the TonB Protein as a Novel Antibiotic Target” (2023):
Calls of active or inactive are those of the source. The rule behind the calls is not given here. Where a SMILES comes first, the peptide text is derived from it. The star is where a group is joined. X1 = O=C(COCC(=O)*)NCCOCCOCCOCCOCCOCCOCCOCCOCCn1cc(CCCC(=O)Nc2c(CNC(=O)c3cccc(O)c3O)cc(CNC(=O)c3cccc(O)c3O)cc2CNC(=O)c2cccc(O)c2O)nn1

Columns and labels:
Pseudomonas aeruginosa [1] = assay: Antimicrobial activity against Pseudomonas aeruginosa harboring deltapvdF-deltapchA mutant assessed as inhibition of bacterial growth by measuring minimal inhibitory concentration incubated for 24 hrs in presence of iron-depleted CAA medium; format: functional
Pseudomonas aeruginosa [2] = assay: Antimicrobial activity against Pseudomonas aeruginosa harboring deltapvdF-deltapchA mutant assessed as inhibition of bacterial growth by measuring minimal inhibitory concentration incubated for 48 hrs in presence of iron-depleted CAA medium; format: functional
Pseudomonas aeruginosa [3] = assay: Antimicrobial activity against Pseudomonas aeruginosa PAO1 assessed as inhibition of bacterial growth in presence of iron-depleted CAA medium; format: functional, organism-based
Pseudomonas aeruginosa [4] = assay: Antimicrobial activity against Pseudomonas aeruginosa harboring deltapvdF-deltapchA mutant assessed as decrease in fptA transcription level at 10 uM incubated for 8 hrs in presence of iron-depleted CAA medium by qRT-PCR analysis; format: functional, organism-based
Method in brief: (§1)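 Cells grown in CAA medium for 8 h at 30 °C with vigorous shaking, with or without 10 μM compound; 2.5 x 10⁸ cells stabilized in two volumes RNAprotect; RNA processed per earlier protocol; RT-qPCR with primer efficiencies from serially diluted genomic DNA; double ΔCT analysis.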

Pseudomonas aeruginosa [5] = assay: Antimicrobial activity against Pseudomonas aeruginosa harboring deltapvdF-deltapchA mutant assessed as effect on pirA transcription level at 10 uM incubated for 8 hrs in presence of iron-depleted CAA medium by qRT-PCR analysis; format: functional, organism-based; method in brief: as §1
Pseudomonas aeruginosa [6] = assay: Antimicrobial activity against Pseudomonas aeruginosa harboring deltapvdF-deltapchA mutant assessed as increase in pfeA transcription level at 10 uM incubated for 8 hrs in presence of iron-depleted CAA medium by qRT-PCR analysis; format: functional, organism-based; method in brief: as §1
Pseudomonas aeruginosa [7] = assay: Antimicrobial activity against Pseudomonas aeruginosa harboring deltapvdF-deltapchA mutant with PirA deletion assessed as reduction of bacterial growth at 10 uM by growth kinetic assay; format: functional, organism-based
Method in brief: (§2)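 Overnight LB culture washed, regrown in CAA at 30 °C, washed, resuspended in CAA at OD600 0.02; fresh sterile-filtered aqueous compound added to 10 µM final; OD600 read in plate reader for 48 h at 30 °C with regular agitation.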

Pseudomonas aeruginosa [8] = assay: Antimicrobial activity against Pseudomonas aeruginosa harboring deltapvdF-deltapchA mutant with PfeA deletion assessed as reduction of bacterial growth at 10 uM by growth kinetic assay; format: functional, organism-based; method in brief: as §2
Pseudomonas aeruginosa [9] = assay: Antimicrobial activity against Pseudomonas aeruginosa harboring deltapvdF-deltapchA mutant with PirA-PfeA dual deletion assessed as reduction of bacterial growth at 10 uM by growth kinetic assay; format: functional, organism-based; method in brief: as §2
Pseudomonas aeruginosa [10] = assay: Antimicrobial activity against Pseudomonas aeruginosa PAO1 assessed as fold increase in pfeA transcription level at 10 uM incubated for 8 hrs in presence of iron-depleted CAA medium by qRT-PCR analysis; format: functional; method in brief: as §1

CC[C@H](C)[C@H](NC(=O)[C@H](CCSC)NC(=O)[C@@H](NC(=O)[C@H](C)NC(=O)CNC(=O)[C@H](CC(C)C)NC(=O)[C@H](CC(=O)O)NC(=O)[C@@H](NC(=O)[C@H](CO)NC(=O)[C@H](CO)NC(=O)[C@H](CC(=O)O)NC(=O)COCC(=O)NCCOCCOCCOCCOCCOCCOCCOCCOCCn1cc(CCCC(=O)Nc2c(CNC(=O)c3cccc(O)c3O)cc(CNC(=O)c3cccc(O)c3O)cc2CNC(=O)c2cccc(O)c2O)nn1)C(C)C)[C@@H](C)O)C(=O)N[C@H](C(=O)N[C@@H](CO)C(=O)N[C@@H](CC(N)=O)C(=O)N[C@@H](CCC(N)=O)C(=O)N[C@@H](CC(C)C)C(=O)NCC(=O)N[C@H](C(=O)N[C@H](C(=O)N[C@@H](CCCCN)C(N)=O)[C@@H](C)CC)[C@@H](C)O)[C@@H](C)O (X1-DSSVDLGATMITSNQLGTIK-NH2)
MIC (Pseudomonas aeruginosa [1]): > 64 µM
MIC (Pseudomonas aeruginosa [2]): > 64 µM
Activity (Pseudomonas aeruginosa [3]): inactive
Activity (Pseudomonas aeruginosa [4]): Active
Activity (Pseudomonas aeruginosa [5]): inactive
Activity (Pseudomonas aeruginosa [6]): Active
Activity (Pseudomonas aeruginosa [7]): inactive
Activity (Pseudomonas aeruginosa [8]): Active
Activity (Pseudomonas aeruginosa [9]): Active

H-SLIRVSQDDLVQMSPSVISAARPK-NH2
Activity (Pseudomonas aeruginosa [3]): inactive
Activity (Pseudomonas aeruginosa [4]): Active
Activity (Pseudomonas aeruginosa [5]): inactive
Activity (Pseudomonas aeruginosa [6]): inactive
Activity (Pseudomonas aeruginosa [7]): inactive
Activity (Pseudomonas aeruginosa [8]): inactive
Activity (Pseudomonas aeruginosa [9]): inactive

CC[C@H](C)[C@H](NC(=O)[C@@H](NC(=O)COCC(=O)NCCOCCOCCOCCOCCOCCOCCOCCOCCn1cc(CCCC(=O)Nc2c(CNC(=O)c3cccc(O)c3O)cc(CNC(=O)c3cccc(O)c3O)cc2CNC(=O)c2cccc(O)c2O)nn1)C(C)C)C(=O)N[C@@H](CCC(=O)O)C(=O)N[C@@H](CC(C)C)C(=O)NCC(=O)N[C@@H](CCC(=O)O)C(=O)N[C@@H](CCC(N)=O)C(=O)N[C@H](C(=O)N[C@H](C(=O)N[C@H](C(=O)N[C@@H](C)C(=O)N[C@H](C(=O)N[C@@H](C)C(=O)N[C@@H](CCC(N)=O)C(=O)N[C@@H](CCC(=O)O)C(=O)N[C@@H](CCC(=O)O)C(=O)N[C@H](C(=O)N[C@@H](CCCCN)C(=O)N[C@@H](CCC(N)=O)C(=O)N[C@@H](CCCCN)C(N)=O)[C@@H](C)O)[C@@H](C)O)C(C)C)C(C)C)[C@@H](C)O (X1-VIELGEQTVVATAQEETKQK-NH2)
MIC (Pseudomonas aeruginosa [1]): > 64 µM
MIC (Pseudomonas aeruginosa [2]): > 64 µM
Activity (Pseudomonas aeruginosa [3]): inactive
Activity (Pseudomonas aeruginosa [7]): inactive
Activity (Pseudomonas aeruginosa [8]): Active
Activity (Pseudomonas aeruginosa [9]): Active

H-VIELGEQTVVATAQEETKQK-NH2
Activity (Pseudomonas aeruginosa [3]): inactive
Activity (Pseudomonas aeruginosa [4]): Active
Activity (Pseudomonas aeruginosa [5]): inactive
Activity (Pseudomonas aeruginosa [6]): inactive
Activity (Pseudomonas aeruginosa [7]): inactive
Activity (Pseudomonas aeruginosa [8]): inactive
Activity (Pseudomonas aeruginosa [9]): inactive

CC[C@H](C)[C@H](NC(=O)[C@H](CC(C)C)NC(=O)[C@H](CO)NC(=O)COCC(=O)NCCOCCOCCOCCOCCOCCOCCOCCOCCn1cc(CCCC(=O)Nc2c(CNC(=O)c3cccc(O)c3O)cc(CNC(=O)c3cccc(O)c3O)cc2CNC(=O)c2cccc(O)c2O)nn1)C(=O)N[C@@H](CCCNC(=N)N)C(=O)N[C@H](C(=O)N[C@@H](CO)C(=O)N[C@@H](CCC(N)=O)C(=O)N[C@@H](CC(=O)O)C(=O)N[C@@H](CC(=O)O)C(=O)N[C@@H](CC(C)C)C(=O)N[C@H](C(=O)N[C@@H](CCC(N)=O)C(=O)N[C@@H](CCSC)C(=O)N[C@@H](CO)C(=O)N1CCC[C@H]1C(=O)N[C@@H](CO)C(=O)N[C@H](C(=O)N[C@H](C(=O)N[C@@H](CO)C(=O)N[C@@H](C)C(=O)N[C@@H](C)C(=O)N[C@@H](CCCNC(=N)N)C(=O)N1CCC[C@H]1C(=O)N[C@@H](CCCCN)C(N)=O)[C@@H](C)CC)C(C)C)C(C)C)C(C)C (X1-SLIRVSQDDLVQMSPSVISAARPK-NH2)
MIC (Pseudomonas aeruginosa [1]): > 64 µM
MIC (Pseudomonas aeruginosa [2]): > 64 µM
Activity (Pseudomonas aeruginosa [3]): inactive
Activity (Pseudomonas aeruginosa [7]): inactive
Activity (Pseudomonas aeruginosa [8]): Active
Activity (Pseudomonas aeruginosa [9]): Active

H-DSSVDLGATMITSNQLGTIK-NH2
Activity (Pseudomonas aeruginosa [3]): inactive
Activity (Pseudomonas aeruginosa [4]): Active
Activity (Pseudomonas aeruginosa [5]): inactive
Activity (Pseudomonas aeruginosa [6]): inactive
Activity (Pseudomonas aeruginosa [7]): inactive
Activity (Pseudomonas aeruginosa [8]): inactive
Activity (Pseudomonas aeruginosa [9]): inactive

CC[C@H](C)[C@H](NC(=O)[C@H](CCSC)NC(=O)[C@@H](NC(=O)[C@H](C)NC(=O)CNC(=O)[C@H](CC(C)C)NC(=O)[C@H](CC(=O)O)NC(=O)[C@@H](NC(=O)[C@H](CO)NC(=O)[C@H](CO)NC(=O)[C@@H](N)CC(=O)O)C(C)C)[C@@H](C)O)C(=O)N[C@H](C(=O)N[C@@H](CO)C(=O)N[C@@H](CC(N)=O)C(=O)N[C@@H](CCC(N)=O)C(=O)N[C@@H](CC(C)C)C(=O)NCC(=O)N[C@H](C(=O)N[C@H](C(=O)N[C@@H](CCCCNC(=O)COCC(=O)NCCOCCOCCOCCOCCOCCOCCOCCOCCn1cc(CCCC(=O)Nc2c(CNC(=O)c3cccc(O)c3O)cc(CNC(=O)c3cccc(O)c3O)cc2CNC(=O)c2cccc(O)c2O)nn1)C(N)=O)[C@@H](C)CC)[C@@H](C)O)[C@@H](C)O (H-DSSVDLGATMITSNQLGTIK(X1)-NH2)
MIC (Pseudomonas aeruginosa [1]): > 64 µM
MIC (Pseudomonas aeruginosa [2]): > 64 µM
Activity (Pseudomonas aeruginosa [3]): inactive
Activity (Pseudomonas aeruginosa [4]): Active
Activity (Pseudomonas aeruginosa [5]): inactive
Activity (Pseudomonas aeruginosa [6]): Active
Activity (Pseudomonas aeruginosa [7]): inactive
Activity (Pseudomonas aeruginosa [8]): Active
Activity (Pseudomonas aeruginosa [9]): Active

CC[C@H](C)[C@H](NC(=O)[C@H](CC(C)C)NC(=O)[C@@H](N)CO)C(=O)N[C@@H](CCCNC(=N)N)C(=O)N[C@H](C(=O)N[C@@H](CO)C(=O)N[C@@H](CCC(N)=O)C(=O)N[C@@H](CC(=O)O)C(=O)N[C@@H](CC(=O)O)C(=O)N[C@@H](CC(C)C)C(=O)N[C@H](C(=O)N[C@@H](CCC(N)=O)C(=O)N[C@@H](CCSC)C(=O)N[C@@H](CO)C(=O)N1CCC[C@H]1C(=O)N[C@@H](CO)C(=O)N[C@H](C(=O)N[C@H](C(=O)N[C@@H](CO)C(=O)N[C@@H](C)C(=O)N[C@@H](C)C(=O)N[C@@H](CCCNC(=N)N)C(=O)N1CCC[C@H]1C(=O)N[C@@H](CCCCNC(=O)COCC(=O)NCCOCCOCCOCCOCCOCCOCCOCCOCCn1cc(CCCC(=O)Nc2c(CNC(=O)c3cccc(O)c3O)cc(CNC(=O)c3cccc(O)c3O)cc2CNC(=O)c2cccc(O)c2O)nn1)C(N)=O)[C@@H](C)CC)C(C)C)C(C)C)C(C)C (H-SLIRVSQDDLVQMSPSVISAARPK(X1)-NH2)
MIC (Pseudomonas aeruginosa [1]): > 64 µM
MIC (Pseudomonas aeruginosa [2]): > 64 µM
Activity (Pseudomonas aeruginosa [3]): inactive
Activity (Pseudomonas aeruginosa [7]): inactive
Activity (Pseudomonas aeruginosa [8]): Active
Activity (Pseudomonas aeruginosa [9]): Active

C#CCNC(=O)CN1CCN(CC(=O)NCCNC(=O)c2cccc(O)c2O)CCN(CC(=O)NCCNC(=O)c2cccc(O)c2O)CCN(CC(=O)NCCNC(=O)c2cccc(O)c2O)CC1
MIC (Pseudomonas aeruginosa [1]): 64 µM
MIC (Pseudomonas aeruginosa [2]): 64 µM
Activity (Pseudomonas aeruginosa [3]): inactive
fold change (FC) (Pseudomonas aeruginosa [10]): 2
Activity (Pseudomonas aeruginosa [4]): Active
Activity (Pseudomonas aeruginosa [5]): inactive
Activity (Pseudomonas aeruginosa [7]): Active
Activity (Pseudomonas aeruginosa [8]): inactive
